Source: BindingDB's records for doi:10.1021/jm00104a019 (Searle Research & Development, 1993)
Where a SMILES comes first, the peptide text is derived from it.

Each molecule was assayed against Integrin alpha-IIb/beta-3 (Homo sapiens, UniProt P08514+P05106) (assay: Inhibition of platelet aggregation (PRP)).
Procedure, shortened: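 Aggregation of platelets in platelet-rich plasma was induced with ADP, and inhibition of this aggregation was measured.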

Chain of Integrin alpha-IIb/beta-3 (P05106 27-788 limits assumed): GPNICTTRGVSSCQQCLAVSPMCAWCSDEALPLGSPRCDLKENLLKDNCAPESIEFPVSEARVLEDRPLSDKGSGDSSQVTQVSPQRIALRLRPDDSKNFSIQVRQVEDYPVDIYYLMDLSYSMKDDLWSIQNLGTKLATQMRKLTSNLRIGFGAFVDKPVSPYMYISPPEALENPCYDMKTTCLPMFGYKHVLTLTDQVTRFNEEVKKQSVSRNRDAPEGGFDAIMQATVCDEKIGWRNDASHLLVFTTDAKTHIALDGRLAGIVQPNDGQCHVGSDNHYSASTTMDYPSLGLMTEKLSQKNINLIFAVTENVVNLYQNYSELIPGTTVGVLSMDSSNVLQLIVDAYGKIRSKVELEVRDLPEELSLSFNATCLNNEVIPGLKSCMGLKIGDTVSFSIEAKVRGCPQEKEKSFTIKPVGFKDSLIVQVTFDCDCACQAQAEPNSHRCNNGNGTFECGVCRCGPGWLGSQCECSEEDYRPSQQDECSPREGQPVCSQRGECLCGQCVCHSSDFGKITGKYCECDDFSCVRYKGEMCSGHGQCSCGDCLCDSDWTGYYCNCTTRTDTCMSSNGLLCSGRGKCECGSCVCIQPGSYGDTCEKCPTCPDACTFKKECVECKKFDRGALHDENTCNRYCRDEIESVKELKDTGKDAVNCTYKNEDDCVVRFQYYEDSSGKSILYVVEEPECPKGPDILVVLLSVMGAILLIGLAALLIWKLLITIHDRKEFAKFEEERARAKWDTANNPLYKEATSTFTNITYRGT
Chain of Integrin alpha-IIb/beta-3 (P08514 32-887 limits assumed): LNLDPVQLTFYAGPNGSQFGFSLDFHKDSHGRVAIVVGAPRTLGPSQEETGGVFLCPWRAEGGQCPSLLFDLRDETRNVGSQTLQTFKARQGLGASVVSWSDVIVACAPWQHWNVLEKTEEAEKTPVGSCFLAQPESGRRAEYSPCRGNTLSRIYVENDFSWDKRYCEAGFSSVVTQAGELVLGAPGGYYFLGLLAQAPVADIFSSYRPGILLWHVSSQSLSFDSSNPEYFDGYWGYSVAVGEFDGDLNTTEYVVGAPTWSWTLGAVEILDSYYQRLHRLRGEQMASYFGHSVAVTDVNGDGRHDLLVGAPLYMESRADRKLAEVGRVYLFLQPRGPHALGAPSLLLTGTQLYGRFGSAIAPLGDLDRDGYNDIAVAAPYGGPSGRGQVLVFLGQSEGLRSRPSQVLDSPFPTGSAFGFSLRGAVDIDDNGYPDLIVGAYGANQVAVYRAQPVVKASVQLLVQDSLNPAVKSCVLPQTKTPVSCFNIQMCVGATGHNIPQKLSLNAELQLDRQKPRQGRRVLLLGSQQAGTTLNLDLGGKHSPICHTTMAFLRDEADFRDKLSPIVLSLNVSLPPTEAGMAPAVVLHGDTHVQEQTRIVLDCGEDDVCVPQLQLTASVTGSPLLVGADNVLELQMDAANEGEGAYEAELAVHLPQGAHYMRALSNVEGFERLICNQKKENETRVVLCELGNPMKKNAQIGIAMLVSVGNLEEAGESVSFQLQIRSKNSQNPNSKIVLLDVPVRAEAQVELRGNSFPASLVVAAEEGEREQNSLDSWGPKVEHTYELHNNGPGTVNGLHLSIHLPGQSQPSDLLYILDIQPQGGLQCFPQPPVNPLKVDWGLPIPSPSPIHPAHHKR
Chain of Integrin alpha-IIb/beta-3 (P08514 891-1039 limits assumed): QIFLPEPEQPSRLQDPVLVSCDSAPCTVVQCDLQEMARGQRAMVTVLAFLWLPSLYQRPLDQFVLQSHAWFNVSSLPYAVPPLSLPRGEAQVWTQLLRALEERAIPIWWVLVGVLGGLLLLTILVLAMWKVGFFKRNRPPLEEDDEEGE

IC50 [µM] | Structure (SMILES)
60 | N=C(N)NCCCCCCCC(=O)N[C@@H](CC(=O)O)C(=O)NCCc1ccccc1
4 | N=C(N)NCCCCCCCC(=O)N[C@@H](CC(=O)O)C(=O)N[C@@H](Cc1ccccc1)c1nnn[nH]1
40 | NC(N)=NCCC[C@H](N)C(=O)NCC(=O)N[C@@H](CC(=O)O)C(=O)N[C@@H](Cc1ccccc1)C(=O)O (H-RGDF-OH)
1.6 | N=C(N)NCCCCCCCC(=O)N[C@@H](CC(=O)O)C(=O)N[C@@H](Cc1ccccc1)C(=O)O [N-(1-Carboxy-2-phenyl-ethyl)-3-[8-(diaminomethyl-amino)-octanoylamino]-succinamic acid]
